Bioassay records from PubChem BioAssay.
SENP1 FRET inh – inhibitors of human SENP1 SUMO protease catalytic domain; Q9P0U3; recombinant SENP1 catalytic domain, CyPet-SUMO1-YPet FRET cleavage; inhibition, % at 10 µM; 360,000 compounds, 0.21% hits; AID 624204;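 active = inhibition at least 30% at 10 µM, raw YFP signal under a set limit, fluorescence ratio 0.5 to 1.5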;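 also: 0% = enzyme with DMSO and 100% = no enzyme wells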
Target sequence (Q9P0U3 419-644 limits assumed): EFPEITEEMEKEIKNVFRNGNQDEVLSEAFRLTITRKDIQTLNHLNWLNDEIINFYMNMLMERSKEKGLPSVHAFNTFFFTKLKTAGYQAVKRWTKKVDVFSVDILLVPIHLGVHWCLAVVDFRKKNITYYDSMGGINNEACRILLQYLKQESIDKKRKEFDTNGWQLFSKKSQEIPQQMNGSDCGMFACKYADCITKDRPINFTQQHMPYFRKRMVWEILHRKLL
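Material: hSENP1 catalytic domain, recombinant; medium: Tris pH 8 with BME, BSA, NP40 and catalase; compound: single concentration of 10 µM compound, 0.5% DMSO final; technique: FRET read of cyan and yellow fluorescence; timing: 50 min enzyme reaction, room temperature, light-protected; reagent: SFCypet-SUMO1-SFYpet substrate at 25 nM; control set: no-enzyme low, enzyme-DMSO high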
SENP7 inh – inhibitors of human SENP7 protease | inhibition, % at 5 µM | Q9BQF6 | recombinant SENP7, Z-RLRGG-aminoluciferin luminescence, 40 min | 330,000 compounds, 1.5% hits;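 active = inhibition above about 50% at the single test dose, limit read from the data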;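 also: plate controls were DMSO with enzyme for no effect and no enzyme buffer wells for full effect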
Target sequence (Q9BQF6 706-1050 limits assumed): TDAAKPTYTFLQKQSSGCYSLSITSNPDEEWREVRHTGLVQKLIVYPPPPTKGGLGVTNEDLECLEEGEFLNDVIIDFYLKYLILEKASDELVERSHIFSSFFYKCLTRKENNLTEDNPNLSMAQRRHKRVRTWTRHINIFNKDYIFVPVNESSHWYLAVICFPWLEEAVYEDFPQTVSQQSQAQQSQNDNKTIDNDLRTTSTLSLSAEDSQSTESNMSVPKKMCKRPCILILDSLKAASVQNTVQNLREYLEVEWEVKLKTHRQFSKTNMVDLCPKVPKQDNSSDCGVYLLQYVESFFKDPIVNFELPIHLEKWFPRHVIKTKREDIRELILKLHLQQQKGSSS
SENP6 block – inhibitors of human SENP6 protease | Q9GZR1 | 330,000 compounds, 1.8% hits | Recombinant SENP6 catalytic domain, aminoluciferin luminescence | inhibition, % at 10 µM;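 active = inhibition above about 50% at the single tested dose, limit read from the data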;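 also: plate controls were DMSO wells with enzyme for no effect and DMSO wells lacking enzyme for full effect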
SENP8 block-1 – SENP8 protease inhibition; Q96LD8; 330,000 compounds, 1.2% hits; inhibition, % at 10 µM; AID 2540; purified SENP8, Z-RLRGG-aminoluciferin cleavage, luminescence; in the data active = inhibition above about 50%
SENP8 block-2 – inhibitors of human SENP8 protease | Q96LD8 | recombinant SENP8, Nedd8 substrate fluorescence | inhibition, % at 20 µM | 360,000 compounds, 0.64% hits | AID 602440; in the data active = inhibition mostly above about 40%, no sharp cut-off; inactive = mostly below about 27%
SENP8 conf – human SENP8 inhibition, confirmed; Recombinant SENP8, Z-RLRGG-aminoluciferin luminescence, 60 min; shares compounds with SENP7 inh; inhibition, % at 12.5 µM; 6,200 compounds, 40% hits;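 active = mean inhibition across replicates above about 50%, limit read from the data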
SENP6 conf – human SENP6 inhibition, confirmed; shares compounds with SENP7 inh; recombinant SENP6, Z-RLRGG-aminoluciferin luminescence; inhibition, % at 12.5 µM; 6,200 compounds, 58% hits
SENP7 conf – confirmation of human SENP7 protease inhibitors; shares compounds with SENP7 inh; recombinant SENP7, Z-RLRGG-aminoluciferin luminescence, 40 min; inhibition, % at 12.5 µM; 6,200 compounds, 69% hits; AID 488917
Casp3 SENP sel – inhibits human caspase-3 in SENP selectivity test; 6,200 compounds, 60% hits; purified caspase-3, Z-DEVD-aminoluciferin luminescence, 60 min; inhibition, % at 12.5 µM; shares compounds with SENP7 inh;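 active = mean inhibition above about 50%, limit read from the data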;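 also: plate controls were enzyme with DMSO for no effect and wells without caspase-3 for full effect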
SENP luc ctr – counter-screen for SENP inhibitors: luminescence interference; shares compounds with SENP7 inh; Pre-incubated SENP8/Z-RLRGG-aminoluciferin, luciferase luminescence interference; inhibition, % at 12.5 µM; 6,200 compounds, 39% hits;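 active = mean inhibition above about 50% when retested at one dose, limit read from the data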;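 also: plate controls were DMSO wells with completed reaction for no effect and substrate without enzyme for full effect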
* marks the source's active call; other numbers are inactive results; · = no result given. Rows were chosen to be rich in hits. Some 2.5% of all compounds tested hit in one or more screens of this group.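 The calls were made as follows, unless noted: active = mean inhibition above about 50% in the one-dose retest (limit read from the data); inactive = the rest.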

SMILES	SENP1 FRET inh	SENP7 inh	SENP6 block	SENP8 block-1	SENP8 block-2	SENP8 conf	SENP6 conf	SENP7 conf	Casp3 SENP sel	SENP luc ctr
O=C1/C(=C/c2cccnc2)SC(=S)N1CC1CCCO1 (centres undefined)	2	6	3	-1	13	·	·	·	·	·
CN(C)S(=O)(=O)Oc1ccc(C(=O)Nc2cccc(Cl)c2)cc1	1	75*	58*	70*	12	83*	82*	96*	63*	72*
Cc1ccc(-c2noc(-c3ccccc3Br)n2)cc1	-1	90*	76*	80*	16	64*	64*	85*	70*	65*
N#Cc1c(N2CCCC(O)C2)nc(N)c2c(N)nc3c(c12)CC(=O)N3C12CC3CC(CC(C3)C1)C2 (centres undefined)	-20	64*	96*	97*	-303	-21	5	-4	-6	-5
Cc1ccc(Cn2ccsc2=NC(=O)COC(=O)c2ccc(O)cc2O)cc1	-1	23	74*	41	-3	57*	55*	79*	25	46
COc1ccc(NC(=O)C2=Cc3ccccc3OC2)cc1	-2	73*	68*	61*	10	59*	60*	87*	66*	1
COc1cccc(NC(=O)c2ccc(OC(F)(F)F)cc2)c1	1	94*	88*	85*	7	66*	79*	98*	87*	38
O=C(Nc1ccc2c(c1)OCO2)OCc1ccccc1	1	60*	-22	38	15	52*	51*	82*	53*	34
Cc1ccc2cccc(N)c2n1	2	55*	52*	-2	-6	-2	5	5	11	8
Cc1ccc(C2=NOC(C)(c3nnc(Cc4ccccc4)o3)C2)cc1 (centres undefined)	0	0	-3	11	11	·	·	·	·	·
Brc1ccc(/C=N/Nc2ccccn2)cc1	1	65*	1	33	24	-4	43	86*	40	1
COc1ccc(CN2CCCCC2C(=O)Nc2ccc(OC)c(OC)c2)cc1OC (centres undefined)	0	1	4	-8	10	·	·	·	·	·
Oc1ccccc1OCc1nc2ccccc2s1	2	81*	82*	70*	10	-4	76*	94*	78*	80*
COC(=O)c1sccc1NC(=O)Cc1ccc(OC)cc1	0	42	51*	23	13	49	44	79*	63*	58*
COc1cc([N+](=O)[O-])ccc1N/C=C/C(=O)c1cccs1	-24	97*	87*	53*	-34	33	55*	48	48	24
O=C(Nc1nc2ccccc2[nH]1)c1ccccc1[N+](=O)[O-]	1	2	-9	3	12	·	·	·	·	·
Cc1ccccc1-c1nc2sc3c(c2c(=O)n1N)CCCC3	-3	-5	5	7	-28	·	·	·	·	·
CC(=O)Nc1ccc(-c2cc(N)n(-c3ccccc3)n2)cc1	-7	58*	55*	38	-67	45	44	78*	80*	62*
Oc1c(Br)cc(Br)cc1/C=N/Nc1ccc(Cl)nn1	-7	·	·	·	12	·	·	·	·	·
COc1ccc(OCC(CO)N2CCN(c3ccccc3)CC2)cc1 (centres undefined)	0	·	·	·	5	·	·	·	·	·
N/C(=N/OC(=O)c1ccccc1Cl)c1nonc1N	2	99*	97*	96*	-1	100*	101*	104*	99*	98*
CC(C)(C)c1ccc(/C=N/NC(=O)c2ccccn2)cc1	0	79*	33	59*	18	10	25	33	40	6
O=C(Cn1ccc(C(F)(F)F)n1)N=Nc1c(O)[nH]c2ccc(Br)cc12	4	-1	-12	5	40	·	·	·	·	·
CSc1cccc(NC(=O)/C=C/c2ccc(Cl)cc2)c1	1	59*	66*	38	9	54*	59*	84*	33	51*
CC1(C)CC(=O)C2=C(C1)Nc1ccccc1NC2c1ccc(F)c(F)c1 (centres undefined)	2	3	4	14	-12	·	·	·	·	·
SMILES	SENP1 FRET inh	SENP7 inh	SENP6 block	SENP8 block-1	SENP8 block-2	SENP8 conf	SENP6 conf	SENP7 conf	Casp3 SENP sel	SENP luc ctr
CC1CC(C)(C)CC2(C1)NC(=O)N(CC(=O)Nc1cc([N+](=O)[O-])ccc1F)C2=O (centres undefined)	-1	-5	-7	4	6	·	·	·	·	·
COc1ccc(C)cc1NC(=O)CCc1ccc(S(=O)(=O)N2CCOCC2)cc1	-2	8	4	-7	17	·	·	·	·	·
O=C(NCC1CCN(Cc2ccc(F)cc2)CC1)Nc1cc(F)ccc1F	1	-6	-13	-13	14	·	·	·	·	·
Cc1cccc(-c2noc(C3CCCCC3)n2)c1	1	50	63*	21	15	11	26	75*	22	10
O=C(CN(C(=O)CCC(=O)Nc1ccccn1)c1cccc(F)c1)NCc1ccco1	-1	-1	-10	5	-1	·	·	·	·	·
COc1cccc(NC(=O)c2cccc(Cl)c2)c1	0	77*	83*	77*	21	81*	79*	95*	83*	81*
COc1cc(/C=C2/SC(=S)N(Cc3ccccc3)C2=O)ccc1O	-29	4	49	0	29	·	·	·	·	·
COc1ccc(C(=O)COC(=O)c2ccco2)cc1	0	55*	72*	50*	12	62*	62*	86*	85*	71*
O=C(O)c1ccc(N=NN2CCCCC2)cc1	-1	45	68*	50	6	54*	47	85*	57*	66*
CC1=C(SCc2ccccc2)C(=O)c2ccccc2C1=O	6	·	·	·	40	·	·	·	·	·
CCc1nc2cccnc2n1-c1ccc(CC(=O)NCCOC)cc1	-4	3	-3	0	-66	·	·	·	·	·
O=C(CC(=O)Nc1ccccc1[N+](=O)[O-])Nc1ccccc1[N+](=O)[O-]	3	9	-3	-3	18	·	·	·	·	·
Cc1ccc(NCc2ccccc2O)cc1	1	18	19	-6	15	·	·	·	·	·
Nc1ccc(-c2nc3cc(N)ccc3s2)cc1	-32	90*	75*	84*	-429	93*	93*	100*	90*	90*
